Rad51 HR inh – Rad51 (human) homologous recombination inhibition. hRad51 DNA strand exchange, fluorescence dequenching. inhibition, % at 10 µM. 0.085% of 200,000 active;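 active = inhibition above 40% at the single screening dose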
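Test system: preformed human Rad51 ssDNA filaments. Compound dosing: single dose, 10 µM final compound. Incubation: filaments 15 min 37 °C, then compound 30 min. Technique: FRET fluorescence dequenching, excitation 485 nm, emission 520 nm. Read-out basis: percent inhibition from fluorescence, normalised to plate control and blank means. Benchmarks: plate controls and plate blanks.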
Ins promoter up – MIN6 insulin promoter up-regulation; 0.3% of 190,000 active; AID 1625; MIN6 insulin promoter-GFP reporter, high-content imaging; hits give high values; z-score at 5 µM;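 active = z-score above 3 at 5 µM with at least 500 cells counted in the well; inconclusive = wells under 500 cells, flagged as cytotoxic or low count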
Autophagy HCS – autophagy modulation, high-content screen; MEF GFP-LC3 puncta imaging; test concentration mostly 10 µM; calls only at 10 µM (by protocol); 0.98% of 190,000 active; AID 463193;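 active = percentage of spot-positive cells more than 3 SD above its plate mean, without a fluorescence outlier flag or 80% toxicity; inconclusive = no clear call, values can overlap the other calls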
KCC2 mod – modulates chloride dependent transport by human KCC2; Q9H2X9; KCC2 cells, thallium flux FluoZin-2 fluorescence; B-score of Tl+ flux slope (higher = more flux/activation; lower = inhibition) at 10 µM; 2.2% of 190,000 active;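 active = thallium flux slope and its plate-corrected score both differing from the plate sample mean at a set confidence after two filtering rounds, in either direction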;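 note: slope of fluorescence scaled to starting intensity during 10 to 20 s after thallium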
Target sequence (Q9H2X9 whole entry, looked up): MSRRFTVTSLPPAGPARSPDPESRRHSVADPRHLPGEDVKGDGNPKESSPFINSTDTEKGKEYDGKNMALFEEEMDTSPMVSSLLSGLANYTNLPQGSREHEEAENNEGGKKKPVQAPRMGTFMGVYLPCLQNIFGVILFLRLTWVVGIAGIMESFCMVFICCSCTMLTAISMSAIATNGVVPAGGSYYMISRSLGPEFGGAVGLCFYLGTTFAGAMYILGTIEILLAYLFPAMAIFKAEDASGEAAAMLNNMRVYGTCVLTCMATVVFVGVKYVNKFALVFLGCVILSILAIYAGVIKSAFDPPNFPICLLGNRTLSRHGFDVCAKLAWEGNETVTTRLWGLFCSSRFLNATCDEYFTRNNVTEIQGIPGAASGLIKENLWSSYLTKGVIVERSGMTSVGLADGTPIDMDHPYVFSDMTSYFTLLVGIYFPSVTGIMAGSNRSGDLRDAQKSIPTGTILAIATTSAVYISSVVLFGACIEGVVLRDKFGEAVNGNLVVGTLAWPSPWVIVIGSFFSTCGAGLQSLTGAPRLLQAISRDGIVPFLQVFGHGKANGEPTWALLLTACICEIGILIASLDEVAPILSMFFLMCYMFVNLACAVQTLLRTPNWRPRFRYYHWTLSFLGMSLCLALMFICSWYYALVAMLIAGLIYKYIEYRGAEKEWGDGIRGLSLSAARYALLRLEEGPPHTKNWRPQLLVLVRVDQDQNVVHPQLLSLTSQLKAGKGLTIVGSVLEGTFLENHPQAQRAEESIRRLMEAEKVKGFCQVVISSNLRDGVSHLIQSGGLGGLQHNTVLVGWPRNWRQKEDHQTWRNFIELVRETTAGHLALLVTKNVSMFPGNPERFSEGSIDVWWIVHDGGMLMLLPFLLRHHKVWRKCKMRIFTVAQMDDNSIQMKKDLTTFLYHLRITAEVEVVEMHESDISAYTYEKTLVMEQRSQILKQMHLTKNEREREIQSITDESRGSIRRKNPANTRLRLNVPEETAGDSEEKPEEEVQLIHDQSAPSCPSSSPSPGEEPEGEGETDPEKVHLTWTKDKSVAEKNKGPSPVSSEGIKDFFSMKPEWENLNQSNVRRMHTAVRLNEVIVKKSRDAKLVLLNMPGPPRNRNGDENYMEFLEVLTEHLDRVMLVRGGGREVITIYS
WT yeast gro inh – growth inhibition of WT yeast, mitochondrial fusion screen | mitochondrial fusion phenotypic screen, WT strain | inhibition, % at 10 µM | 2.1% of 190,000 active; in the data active = inhibition above about 58%; tested in S. cerevisiae
SKKanGAS inh – SKKanGAS growth inhibition. 1.3% of 300,000 active. S. pyogenes SKKanGAS, kanamycin growth, BacTiter-Glo, 6 h. inhibition, % at 7.5 µM. AID 1662;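 active = mean replicate score, as percent of positive control median, at least 50; inconclusive = mean below 50 but one replicate at or above 50; inactive = mean and every replicate below 50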;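 note: strain carries kanamycin resistance gene driven by streptokinase promoter and grows in 40 µg/ml kanamycin; loss of luminescence reflects streptokinase promoter inhibition or plain growth inhibition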
KCC2 sec1 – confirmation of human KCC2 transport modulators; shares compounds with KCC2 mod; HEK293-KCC2, thallium flux, FluoZin2 fluorescence; hits give high values; normalised thallium flux (F/F0 slope) at 10 µM; 15% of 3,700 active;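 active = thallium flux slope above the same plate's solvent-only control mean plus 3 SD; inconclusive = the two replicate wells disagree; inactive = no significant difference from solvent-only control wells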
KCC2 bumet counter – bumetanide-insensitive thallium flux in KCC2 cells with ouabain, counter-screen; shares compounds with KCC2 mod; HEK293-KCC2 + bumetanide/ouabain, thallium flux FluoZin2; hits give high values; normalized thallium flux at 10 µM; 49% of 3,700 active; AID 1714;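 active = thallium entry rate above the same plate's blocked-transporter control wells by more than 3 SD; inconclusive = the two repeat wells disagree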;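 note: raw slope of fluorescence over initial fluorescence between 10 and 20 s after thallium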
KCC2 sec2 – KCC2 (human) modulation, second secondary assay; 23% of 3,700 active; normalized thallium flux at 10 µM; HEK293-KCC2, thallium flux FluoZin2 fluorescence; actives lie on both sides; F/F0 rise rate, 10–20 s post-thallium; AID 1715; shares compounds with KCC2 mod;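 active = thallium flux slope more than 3 SD above or below the plate's solvent-only control mean, mostly below; inconclusive = the two repeat wells disagreed; inactive = no significant shift from solvent-only controls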
HEK293 Tl flux – acts in parental HEK cells, KCC2 counter-screen. shares compounds with KCC2 mod. HEK293 parental cells, thallium flux FluoZin2, ouabain; baseline-ratio fluorescence slope, 10–20 s after thallium. thallium flux rate (normalised fluorescence) at 10 µM. 46% of 3,700 active. AID 1716;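 active = thallium flux rate significantly above the same plate's solvent-only control wells, beyond their mean plus 3 SD; inconclusive = the two replicate wells gave conflicting results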
KCC2 ouabain – confirmation of human KCC2 modulators with ouabain; raw Tl+ flux slope (below DMSO = inhibition, above = activation) at 10 µM; shares compounds with KCC2 mod; HEK293-KCC2, thallium flux FluoZin2 fluorescence; bidirectional: low = inhibitor, high = activator; 48% of 3,700 active;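 active = thallium flux slope beyond 3 SD from same-plate DMSO control mean in most replicates, usually higher, sometimes lower; inconclusive = repeat tests gave conflicting results; inactive = no significant difference from controls in most replicates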;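 note: slope of initial-normalized fluorescence between seconds 10 and 20 after thallium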
HEK counter2 – acts in parental HEK cells, second KCC2 counter-screen; HEK293 parental, thallium flux FluoZin-2 fluorescence slope; 33% of 3,700 active; thallium flux slope at 10 µM; shares compounds with KCC2 mod;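 active = thallium flux slope above the same plate's solvent-control mean plus 3 SD in both duplicate wells; inconclusive = duplicate wells that disagreed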;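 note: run without ouabain in cells lacking the KCC2 cotransporter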
A number is an active result; - = inactive; ? = inconclusive; . = not tested or not shown. Only some compounds are listed: those with a hit (about 4.2% of all), similar ones and a draw of the others.

SMILES	Rad51 HR inh	Ins promoter up	Autophagy HCS	KCC2 mod	WT yeast gro inh	SKKanGAS inh	KCC2 sec1	KCC2 bumet counter	KCC2 sec2	HEK293 Tl flux	KCC2 ouabain	HEK counter2
Cc1cccc(Nc2nnc(SCC(=O)Nc3cccc(S(=O)(=O)N4CCCCC4)c3)s2)c1	.	-	-	-5.1	-	-	-	-	?	?	0.014	-
Cc1cccc(NC(=O)c2cccc(N3C(=O)C4C5CCC(C5)C4C3=O)c2)c1C (centres undefined)	-	-	-	6.2	-	-	-	-	-	-	-	-
O=C(COC(=O)CNC(=O)c1ccccc1F)Nc1nnc(-c2ccccc2)o1	.	.	.	.	.	-	.	.	.	.	.	.
CC(OC(=O)CCCC(=O)Nc1ccc(F)cc1)C(=O)c1ccccc1 (centres undefined)	.	.	.	.	.	-	.	.	.	.	.	.
CCOc1ccccc1NC(=O)NC(C)c1ccncc1 (centres undefined)	-	-	-	-	-	-	.	.	.	.	.	.
CC(C)CNC(=O)c1ccccc1NC(=O)c1ccccc1N(C)S(C)(=O)=O	-	.	-	-3.8	-	-	-	-	?	?	-	-
O=C(Nc1ccccc1C(=O)O)c1cc(S(=O)(=O)Nc2ccccc2)ccc1Cl	.	.	.	.	.	-	.	.	.	.	.	.
C=CCn1c(SCC(N)=O)nc2scc(-c3ccc(C)o3)c2c1=O	.	-	-	37	-	-	-	0.028	0.047	0.037	0.042	0.035
Cc1[nH]nc(-c2ccc(O)cc2O)c1Oc1ccccc1	-	-	-	-	-	-	.	.	.	.	.	.
COc1ccc(CN2CCNC(=O)C2CC(=O)N(C)C2CCOCC2)c(F)c1 (centres undefined)	.	.	.	.	.	-	.	.	.	.	.	.
CC(=O)Oc1c(-c2ccco2)oc2ccccc2c1=O	-	-	-	40	-	-	0.045	0.071	0.057	0.057	0.056	0.056
CCn1ccc(C(=O)NC2C(=O)N3C(C(=O)O)=C(C)CSC23)n1 (centres undefined)	-	.	-	.	-	-	.	.	.	.	.	.
CCN(CC)CCNc1ncnc2c1[nH]c1ccc(OC)cc12	-	.	-	.	-	-	.	.	.	.	.	.
Cc1cncn1CCc1nc2c3ccccc3nc(=S)n2[nH]1	.	.	-	-	.	.	.	.	.	.	.	.
C=C(C)COc1ccc(-c2[nH]ncc2-c2ccccc2)c(O)c1	-	-	-	-4.45	70.5	-	-	?	-	-	-	-
O=C(CCn1c(=O)c2ccccc2n(Cc2cccc([N+](=O)[O-])c2)c1=O)N1CCc2ccccc2C1	-	-	-	-3.1	-	-	-	-	-	-	0.018	-
CC1Cc2ccccc2N1C(=O)CSc1nnc(CNc2ccccc2)o1 (centres undefined)	-	-	-	.	-	-	-	-	0.0226	-	0.013	-
Cc1nn(-c2ccccc2)c(N)c1Sc1cccc([N+](=O)[O-])c1	.	-	-	-7	-	-	-	-	-	0.0053	-	-
S=c1[nH]nc(-c2ccc3ccccc3n2)n1Cc1ccccc1	-	-	-	9.21	-	-	0.0146	0.0269	-	0.0287	0.0312	0.0161
O=C1OC2(CCCCC2)OC(=O)C1=CNc1nc2ccccc2s1	-	-	-	3.7	-	-	.	.	.	.	.	.
